An excerpt weighted towards active compounds, which were near 2.3% of everything screened.
CSN inh = CSN deneddylation inhibition; Purified CSN, SCF-Nedd8-OG deneddylation, fluorescence polarization; AID 651999; 0.38% of 360,000 active; inhibition, % at 12.5 µM;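 active = pattern-corrected inhibition above about 35%, with an unprinted fluorescence ratio check between 0.5 and 1.5, limit read from the data, passing the limit was not always enough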;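 note: 0% = enzyme with substrate and 100% = substrate without enzyme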
Target sequence (Q92905 whole entry, looked up, one chain of several): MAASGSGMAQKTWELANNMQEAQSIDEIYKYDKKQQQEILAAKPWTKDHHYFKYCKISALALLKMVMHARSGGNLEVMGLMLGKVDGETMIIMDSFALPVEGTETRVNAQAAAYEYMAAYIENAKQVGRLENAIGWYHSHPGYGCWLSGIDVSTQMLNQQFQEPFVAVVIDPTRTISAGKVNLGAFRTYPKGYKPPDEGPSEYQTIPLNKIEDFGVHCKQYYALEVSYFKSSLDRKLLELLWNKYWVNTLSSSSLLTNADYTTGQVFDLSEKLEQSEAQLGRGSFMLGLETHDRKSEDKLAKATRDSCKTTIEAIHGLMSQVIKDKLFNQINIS
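Assay system: purified human Csn5 enzyme expressed in HEK293T cells; measure: % inhibition; also added: SCFSkp2-Nedd8OG substrate at 10 nM final; technique: fluorescence polarization; times: reaction 90 min, room temperature; medium: Tris buffer pH 7.5, NaCl, DTT, Tween-20, trehalose, ovalbumin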
Myeloid diff 2 = myeloid differentiation induction; ER-HoxA9 myeloid progenitors, lysozyme-GFP differentiation, flow cytometry; 1% of 360,000 active; calls only at 10 µM;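 active = normalized GFP-positive differentiation at or above the plate's own cutoff, the solvent-only control mean plus 3 SD; inconclusive = no clear call, values can overlap the other calls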;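 note: cells exposed to compound for four days before flow analysis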
HNF4A DNA FP = change in binding of human HNF4 alpha to DNA; P41235; HNF4a-FITC DNA binding, fluorescence polarization, 1 h; activity change, % at 10 µM; 0.3% of 360,000 active; AID 1224865; in the data active = activity change above about 30%, passing the limit was not always enough
Rpn11 block = Rpn11 (human) deubiquitinase inhibition; AID 588493; O00487; 0.59% of 360,000 active; human 26S proteasome, Ub4-pepOG fluorescence polarization; 20S core pre-blocked with epoxomicin; inhibition, % at 20 µM;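 active = inhibition at 20 µM, scaled to each plate's controls, above about 33%, limit read from the data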
TPT1 inh = inhibitors of Candida albicans tRNA 2'-phosphotransferase TPT1. recombinant caTPT1, FP RNA substrate dephosphorylation. inhibition, % at 5 µM. 0.81% of 300,000 active. AID 1962;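 active = inhibition above the mean of all tested compounds plus 3 SD, set per screening campaign, cut at about 24% in these data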;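 note: plate controls were DMSO alone for no effect and ferristatin control at 100 nM for full effect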
* marks the source's active call; other numbers are inactive results; i = inactive; ? = inconclusive; · = no result given; + = active, no number.

SMILES	CSN inh	Myeloid diff 2	HNF4A DNA FP	Rpn11 block	TPT1 inh
CCOC(=O)CC12CN3CN(C1)CC(CC(=O)OCC)(C3)C2=O	2	+	0	0	5
COc1ccccc1CC(NC(C)=O)C(=O)NC1CCN(C(=O)Nc2ccccc2F)CC1 (stereo unspecified)	-2	i	-4	-2	2
CCCCCN1CC(=O)N2Cc3[nH]c4ccccc4c3C[C@H]2C1=O	-10	i	1	7	-4
CCC(C)(C(=O)NC1CCCC1)N(Cc1ccco1)C(=O)c1ccc2c(c1)OCO2 (stereo unspecified)	-3	+	-1	2	-3
O=C(N[C@H](CO)Cc1ccccc1)c1ccco1	-3	i	-2	2	0
COC(=O)Nc1nc2ccc(-c3n[nH]c(=O)c4ccccc34)cc2[nH]1	-9	+	2	0	-4
O=C(Nc1nc2ccccc2s1)C1c2ccccc2Oc2ccccc21	-1	+	-3	3	1
S=c1[nH]nc(CCCc2n[nH]c(=S)o2)o1	-1	i	2	8	-2
C=CCSC(=C(C#N)C#N)c1cc2c([nH]1)CCCC2	-2	+	1	3	0
O=C(NNc1cc(N2CCCC2)nc(N2CCCC2)n1)c1ccc([N+](=O)[O-])cc1	41*	i	3	-2	5
O=C(CNC(=O)c1sc2ccccc2c1Cl)Nc1ccccc1F	0	i	-1	0	2
Cc1cc(O)c2c(c1O)C(=O)[C@]13C(=C2O)C(=O)[C@@H]2[C@@H](O)[C@H]1[C@@H]1[C@H](O)[C@H]3C(=O)C3=C(O)c4c(O)cc(C)c(O)c4C(=O)[C@]312	61	+	-39	49*	·
CC1(C)CC(=O)C2=C(C1)OC(N)=C(C#N)C2CCc1ccccc1 (stereo unspecified)	4	i	-3	-4	-3
COc1ccc(C(=O)N2CCN(c3cccc(C)c3C)CC2)cc1S(=O)(=O)NC1CC1	3	i	-5	0	·
Cc1ccc(F)cc1NC(=O)CSc1nc(Nc2ccccc2)nc(N2CCOCC2)n1	-5	+	-1	3	-3
Cc1cccc(C)c1NC(=O)C(CCc1ccccc1)n1c(=O)c(-c2ccccc2)nc2ccccc21 (stereo unspecified)	6	i	3	·	·
CCN(C(=O)c1ccco1)c1nc(CC(=O)Nc2ccc(Cl)cc2)cs1	5	i	8	9	3
CC(C)C(NC(=O)c1ccccc1NC(=O)c1ccccc1)C(=O)NCCCn1ccnc1 (stereo unspecified)	3	i	5	1	-2
COc1ccc(Cc2nc3ccc(C(=O)N(C)C(C)c4ccon4)cc3o2)cc1 (stereo unspecified)	0	i	0	-4	0
CCn1c(-c2ccccc2)csc1=Nc1ccc(O)cc1	1	+	1	-4	-2
Cc1ccc(NC(=O)CCCCCN2C(=O)[C@@H]3Cc4ccccc4CN3C2=O)c(C)c1	1	i	-5	-5	-2
Cc1ccc(S(C)=O)cc1-n1c(=O)n(Cc2ccccc2)c(=O)c2[nH]cnc21 (stereo unspecified)	0	+	3	2	-1
CCOc1ccc(C2C(C(=O)C3CC3)N3C=C(C#N)C=CC3C2(C#N)C#N)cc1 (stereo unspecified)	·	·	·	·	50*
O=c1cc(-c2ccco2)oc2c1ccc1ccccc12	39*	i	3	14	1
C#CCOc1ccc(/C=C2\SC(=S)N(Cc3cccnc3)C2=O)cc1	-13	i	0	-2	-3
Cc1c(NC(=S)/C=C2\N(C)c3ccccc3C2(C)C)c(=O)n(-c2ccccc2)n1C	-2	+	3	10	0
Cc1ccc(N(C(=O)CNC(=O)c2ccco2)C(C(=O)NC2CCCCC2)c2cccnc2)c(C)c1 (stereo unspecified)	0	i	-2	8	-3
Cc1onc(-c2ccccc2Cl)c1C(=O)NNC(=O)c1cccc(F)c1	1	i	3	11	-2
COC(=O)Cn1c2ccc(F)cc2c2nc(C)sc21	-3	i	2	6	1
Cc1csc(NC(=O)c2cc(-c3ccco3)nc3ccccc23)n1	46*	i	-38	-25	7

Assay outcomes: PubChem BioAssay, several laboratories
